In ChEMBL document CHEMBL4266041, “Hydroxybiphenylamide GroEL/ES Inhibitors Are Potent Antibacterials against Planktonic and Biofilm Forms of Staphylococcus aureus” (J Med Chem, 2018):

How the values were obtained:
[1] = target: HSP60/HSP10 (Homo sapiens, UniProt P10809); assay: Inhibition of human N-terminal octa-His-tagged HSP60 expressed in Escherichia coli Rosetta(DE3) pLysS/human HSP10 expressed in Escherichia coli Rosetta(DE3) assessed as reduction in HSP60/HSP10-mediated denatured MDH refolding after 40 to 60 mins by spectrometric analysis
HSP60/HSP10, sequence (P10809 whole entry): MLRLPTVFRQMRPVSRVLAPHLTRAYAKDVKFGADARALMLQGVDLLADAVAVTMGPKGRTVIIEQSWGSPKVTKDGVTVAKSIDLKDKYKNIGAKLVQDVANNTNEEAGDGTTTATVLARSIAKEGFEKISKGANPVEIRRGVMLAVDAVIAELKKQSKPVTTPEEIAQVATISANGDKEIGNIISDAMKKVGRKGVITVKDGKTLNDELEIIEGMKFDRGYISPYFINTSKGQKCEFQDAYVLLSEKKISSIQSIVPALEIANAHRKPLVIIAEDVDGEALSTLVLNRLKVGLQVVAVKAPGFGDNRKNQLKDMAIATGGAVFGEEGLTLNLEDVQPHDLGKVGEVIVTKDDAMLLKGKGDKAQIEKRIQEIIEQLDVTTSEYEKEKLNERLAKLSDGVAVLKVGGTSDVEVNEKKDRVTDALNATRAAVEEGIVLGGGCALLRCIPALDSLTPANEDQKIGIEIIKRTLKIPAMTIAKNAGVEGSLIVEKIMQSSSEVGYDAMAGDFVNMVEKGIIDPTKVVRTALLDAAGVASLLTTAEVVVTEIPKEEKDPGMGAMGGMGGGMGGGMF
HSP60/HSP10, sequence (P61604 whole entry, further chain): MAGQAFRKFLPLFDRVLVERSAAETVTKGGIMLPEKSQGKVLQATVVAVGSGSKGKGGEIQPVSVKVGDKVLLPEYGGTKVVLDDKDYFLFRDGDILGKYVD
Procedure, shortened: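 Human HSP60/10 refolding of denatured MDH, run the same way as the GroEL/ES-dMDH assay. A binary complex of chaperonin and denatured MDH is formed, and refolding is started with ATP and HSP10. MDH activity is the read-out. DMSO is the negative control. IC50 values from replicate curves are log-averaged after ROUT outlier screening.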

[2] = system: HEK293; assay: Cytotoxicity against HEK293 cells assessed as reduction in cell viability after 48 hrs by Alamar Blue reporter assay; conditions: human, hek293, 48 h
[3] = target: T1, Thiosulfate sulfurtransferase (Homo sapiens, UniProt Q16762); assay: Inhibition of refolded rhodanese (unknown origin) preincubated with Escherichia coli GroEL/GroES for 60 mins in absence of compound followed by compound addition by spectrometric analysis
T1 sequence (Q16762 whole entry): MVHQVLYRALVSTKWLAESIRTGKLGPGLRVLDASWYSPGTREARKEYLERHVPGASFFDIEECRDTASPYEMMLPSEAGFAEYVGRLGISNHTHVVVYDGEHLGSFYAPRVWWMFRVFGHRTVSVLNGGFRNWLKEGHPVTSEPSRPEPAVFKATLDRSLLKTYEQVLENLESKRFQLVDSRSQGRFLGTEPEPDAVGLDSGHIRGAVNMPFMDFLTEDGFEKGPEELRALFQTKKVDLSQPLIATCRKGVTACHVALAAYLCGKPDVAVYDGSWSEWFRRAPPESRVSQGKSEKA

[4] = target: T2, E. coli GroEL/ES (Escherichia coli, UniProt P0A6F5); assay: Inhibition of Escherichia coli GroEL expressed in Escherichia coli DH5alpha/Escherichia coli GroES expressed in Escherichia coli BL21 (DE3) assessed as reduction in GroEL/GroES-mediated denatured rhodanese refolding after 45 mins by spectrometric analysis
T2 sequence (P0A6F5 whole entry, looked up): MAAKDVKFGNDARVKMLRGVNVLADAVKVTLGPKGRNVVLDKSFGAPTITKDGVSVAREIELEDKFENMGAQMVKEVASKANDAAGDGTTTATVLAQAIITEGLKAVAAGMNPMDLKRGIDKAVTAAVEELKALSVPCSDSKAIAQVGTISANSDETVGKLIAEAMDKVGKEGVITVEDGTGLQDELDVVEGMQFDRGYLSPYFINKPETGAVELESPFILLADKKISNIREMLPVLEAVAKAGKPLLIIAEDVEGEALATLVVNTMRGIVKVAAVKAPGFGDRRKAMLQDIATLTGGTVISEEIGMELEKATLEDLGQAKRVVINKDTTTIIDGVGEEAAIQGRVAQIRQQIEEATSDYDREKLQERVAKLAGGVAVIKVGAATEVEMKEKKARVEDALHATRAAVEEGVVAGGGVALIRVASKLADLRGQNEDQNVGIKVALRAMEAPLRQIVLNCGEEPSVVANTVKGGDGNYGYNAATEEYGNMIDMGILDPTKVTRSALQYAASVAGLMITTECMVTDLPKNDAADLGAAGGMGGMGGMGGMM
Procedure, shortened: (§1)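 Uses E. coli GroEL/ES with a denatured MDH or rhodanese reporter. GroEL first forms a binary complex with the denatured reporter. Refolding is started by adding ATP and GroES, then reporter enzyme activity is read. DMSO is the negative control. IC50 values from replicate curves are log-averaged after ROUT outlier screening.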

[5] = target: T2, E. coli GroEL/ES; assay: Inhibition of Escherichia coli GroEL expressed in Escherichia coli DH5alpha/Escherichia coli GroES expressed in Escherichia coli BL21 (DE3) assessed as reduction in GroEL/GroES-mediated denatured MDH refolding after 20 to 40 mins by spectrometric analysis; procedure, shortened: as §1
[6] = Cytotoxicity against human THLE3 cells assessed as reduction in cell viability after 48 hrs by Alamar Blue reporter assay; conditions: 48 h
[7] = system: Enterobacter cloacae; assay: Antibacterial activity against Enterobacter cloacae subsp. cloacae ATCC 13047 after 24 hrs by bacterial proliferation assay; format: functional, organism-based; conditions: subsp. cloacae ATCC 13047, 24 h
Procedure, shortened: (§2)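 Bacterial growth inhibition in liquid culture. The highest concentration tested was 100 µM. The mean was back-calculated from the average log value. Values above the top concentration were set 0.1 log unit higher.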

[8] = system: Acinetobacter baumannii; assay: Antibacterial activity against Acinetobacter baumannii ATCC 19606 after 24 hrs by bacterial proliferation assay; format: functional, organism-based; conditions: ATCC 19606 = CIP 70.34 = JCM 6841, 24 h; procedure, shortened: as §2
[9] = Inhibition of refolded MDH (unknown origin) preincubated with Escherichia coli GroEL/GroES for 45 mins in absence of compound followed by compound addition and measured for 20 to 35 mins by spectrometric analysis
[10] = system: Staphylococcus aureus; assay: Antibacterial activity against Staphylococcus aureus ATCC 25923 after 6 to 8 hrs by bacterial proliferation assay; format: functional, organism-based
[11] = system: Enterococcus faecium; assay: Antibacterial activity against Enterococcus faecium ATCC 19434 after 24 hrs by bacterial proliferation assay; format: functional, organism-based; conditions: ATCC 19434, 24 h
[12] = system: Pseudomonas aeruginosa; assay: Antibacterial activity against Pseudomonas aeruginosa ATCC 10145 after 24 hrs by bacterial proliferation assay; format: functional, organism-based; conditions: ATCC 10145, 24 h; procedure, shortened: as §2
[13] = system: Klebsiella pneumoniae; assay: Antibacterial activity against Klebsiella pneumoniae ATCC 13883 after 6 to 8 hrs by bacterial proliferation assay; format: functional, organism-based; procedure, shortened: as §2
[14] = system: Staphylococcus aureus; assay: Antibacterial activity against methicillin-resistant Staphylococcus aureus ATCC BAA-44 after 6 to 8 hrs by bacterial proliferation assay; format: functional, organism-based; conditions: Staphylococcus aureus, ATCC BAA-44

Compound	IC50 [1] [µM]	CC50 [2] [µM]	IC50 [3] [µM]	IC50 [4] [µM]	IC50 [5] [µM]	CC50 [6] [µM]	EC50 [7] [µM]	EC50 [8] [µM]	IC50 [9] [µM]	EC50 [10] [µM]	EC50 [11] [µM]	EC50 [12] [µM]	EC50 [13] [µM]	EC50 [14] [µM]
O=C(Nc1ccc(Sc2nc3ccccc3s2)cc1)c1cccc(Br)c1	> 100	74	> 100	> 100	> 100	82	> 100	> 100	> 63	> 100	> 100	> 100	> 100	> 100
O=C(Nc1ccccc1)c1cc(Br)ccc1O	> 100	35	> 100	> 100	> 100	16	> 100	> 100	> 63	2.8	> 100	> 100	78	4.1
O=C(Nc1ccc(Sc2nc3ccccc3s2)c(Cl)c1)c1cc(Br)cc(Br)c1	> 100	> 100	> 100	> 100	> 100	> 100	> 100	> 100	> 63	> 100	> 100	> 100	> 100	> 100
O=C(Nc1ccc(Sc2nc3ccccc3s2)c(Cl)c1)c1cccc(Br)c1	> 100	> 100	> 100	> 100	> 100	88	> 100	> 100	> 63	> 100	> 100	> 100	> 100	> 100
COc1ccccc1C(=O)Nc1cccc(Cl)c1	> 100	> 100	> 100	> 100	> 100	> 100	> 100	> 100	> 63	> 100	> 100	> 100	> 100	> 100
COc1ccc(Br)cc1C(=O)Nc1ccc(Sc2nc3ccccc3s2)c(Cl)c1	> 100	> 100	> 100	> 100	> 100	> 100	> 100	> 100	> 63	> 100	> 100	> 100	> 100	> 100
COc1ccc(Br)cc1C(=O)Nc1cccc(Cl)c1	> 100	> 100	> 100	> 100	> 100	94	> 100	> 100	> 63	> 100	> 100	> 100	> 100	> 100
O=C(Nc1cccc(Cl)c1)c1ccccc1O	> 100	37	> 100	> 100	> 100	16	> 100	> 100	> 63	3.1	> 100	> 100	> 100	4.2
CC1(C)S[C@@H]2[C@H](NC(=O)[C@H](N)c3ccccc3)C(=O)N2[C@H]1C(=O)O [AMPICILLIN]	> 100	> 100	> 100	> 100	> 100	> 100	> 100	> 100	> 63	0.19	6.9	> 100	> 100	> 100
COc1c(Br)cc(Br)cc1C(=O)Nc1ccc(Sc2nc3ccccc3s2)cc1	> 100	> 100	> 100	> 100	> 100	> 100	> 100	> 100	> 63	> 100	> 100	> 100	> 100	> 100
O=C(Nc1ccc(Sc2nc3ccccc3s2)cc1)c1ccccc1	> 100	> 100	> 100	> 100	> 100	> 100	> 100	> 100	> 63	> 100	> 100	> 100	> 100	> 100
COc1c(Br)cccc1C(=O)Nc1ccccc1	> 100	> 100	> 100	> 100	> 100	> 100	> 100	> 100	> 63	> 100	> 100	> 100	> 100	> 100
COc1ccc(Br)cc1C(=O)Nc1ccc(Sc2nc3ccccc3s2)cc1	> 100	> 100	> 100	> 100	> 100	> 100	> 100	> 100	> 63	> 100	> 100	> 100	> 100	> 100
COc1ccc(Br)cc1C(=O)Nc1ccccc1	> 100	> 100	> 100	> 100	> 100	> 100	> 100	> 100	> 63	> 100	> 100	> 100	> 100	> 100
COc1ccccc1C(=O)Nc1ccc(Sc2nc3ccccc3s2)cc1	> 100	> 100	> 100	> 100	> 100	> 100	> 100	> 100	> 63	> 100	> 100	> 100	> 100	> 100
O=C(Nc1ccccc1)c1cccc(Br)c1	> 100	> 100	> 100	> 100	> 100	> 100	> 100	> 100	> 63	> 100	> 100	> 100	> 100	> 100
O=C(Nc1cccc(Cl)c1)c1cccc(Br)c1O	> 100	32	> 100	> 100	> 100	16	> 100	> 100	> 63	1.3	> 100	> 100	> 100	2
O=C(Nc1cccc(Cl)c1)c1cc(Br)cc(Br)c1	> 100	53	> 100	> 100	> 100	45	> 100	> 100	> 63	14	> 100	> 100	> 100	12
